Measurements from different studies.
Each line is one published result; the experiments were not run side by side.
Target: Serine/threonine-protein kinase D1 (PRKD1, Homo sapiens, UniProt Q15139)
Residues used in one study (Q15139 1-912): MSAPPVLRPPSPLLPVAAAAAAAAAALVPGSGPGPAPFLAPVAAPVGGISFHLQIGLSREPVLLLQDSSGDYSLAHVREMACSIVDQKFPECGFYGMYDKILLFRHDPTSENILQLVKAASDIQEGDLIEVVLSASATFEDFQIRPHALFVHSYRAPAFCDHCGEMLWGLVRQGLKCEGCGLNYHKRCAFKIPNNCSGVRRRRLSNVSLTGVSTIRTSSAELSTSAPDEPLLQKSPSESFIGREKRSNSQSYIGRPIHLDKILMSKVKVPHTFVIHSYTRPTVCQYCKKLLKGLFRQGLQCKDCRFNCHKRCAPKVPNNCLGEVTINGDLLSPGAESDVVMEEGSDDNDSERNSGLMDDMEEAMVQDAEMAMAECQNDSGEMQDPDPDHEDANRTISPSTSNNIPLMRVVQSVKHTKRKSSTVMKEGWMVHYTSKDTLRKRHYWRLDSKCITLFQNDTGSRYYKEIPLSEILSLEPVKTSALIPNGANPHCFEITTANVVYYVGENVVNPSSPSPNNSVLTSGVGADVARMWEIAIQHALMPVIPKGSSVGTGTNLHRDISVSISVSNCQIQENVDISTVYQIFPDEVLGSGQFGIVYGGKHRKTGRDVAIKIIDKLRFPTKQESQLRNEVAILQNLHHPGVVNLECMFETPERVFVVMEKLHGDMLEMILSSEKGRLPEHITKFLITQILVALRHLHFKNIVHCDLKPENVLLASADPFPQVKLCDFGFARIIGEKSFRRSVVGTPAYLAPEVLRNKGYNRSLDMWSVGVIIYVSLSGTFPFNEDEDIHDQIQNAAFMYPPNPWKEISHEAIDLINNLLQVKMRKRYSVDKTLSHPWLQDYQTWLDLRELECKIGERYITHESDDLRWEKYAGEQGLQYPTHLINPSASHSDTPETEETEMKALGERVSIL

SMILES	read-out	action	method	concentration	measurement	value
Cn1cncc1[C@](O)(COc1ccc(C#N)cc1-c1ccc(OC(F)(F)F)cc1)c1ccc(C#N)cc1	cell-free assay		competition with immobilised ligand	1 µM	remaining binding	99%
COc1cc(Nc2ncc(F)c(Nc3ccc4c(n3)NC(=O)C(C)(C)O4)n2)cc(OC)c1OC	binding			10 µM	inhibition	17%
Cn1cc(-c2cc(F)cc(N3CCn4c(cc5c4CCCC5)C3=O)c2CO)cc(Nc2ccc(N3CCN(C4COC4)CC3)cn2)c1=O	enzyme activity	inhibitor		0.1 µM	inhibition	12%
COc1ncccc1-c1cnn2ccc(N3CCN(C(=O)OC(C)C)CC3)nc12	binding		competition with immobilised ligand	1 µM	remaining binding	100%
CC(C)(C)c1cc(C=C(C#N)C#N)cc(Br)c1O	enzyme activity	inhibitor		0.5 µM	remaining activity	100%
N#CC1(c2ccccn2)CCN(Cc2cc(C(=O)O)c(=O)n3ccccc23)CC1	cell-free assay		competition with immobilised ligand	1 µM	remaining binding	87%
Nc1ncc(-c2nc(N3CCOCC3)nc(N3CCOCC3)n2)c(C(F)F)n1	binding		competition with immobilised ligand	10 µM	remaining binding	80%
Cn1cc(-c2cccc(N3CCc4c(sc5c4CC(C)(C)C5)C3=O)c2CO)cc(Nc2ccncn2)c1=O	enzyme activity	inhibitor		1 µM	inhibition	2%
Cc1nn(C)cc1-c1nc2c(N3CCN(Cc4ccc(Cl)cc4)CC3)c(Cl)cnc2[nH]1	binding		competition with immobilised ligand	1 µM	remaining binding	100%
O=c1[nH]c2ccccc2n1C1CCN(Cc2ccc(-c3[nH]c4cc5ncnc5cc4nc3-c3ccccc3)cc2)CC1	cell-free assay			0.5 µM	remaining signal	94.7%
